Legend:
[1] = tested on: p-AKT (S473) in PRP; experiment: p-AKT in platelet-rich plasma by Meso Scale Discovery immunoassay; type: in vivo, human
[2] = tested on: p-AKT; experiment: p-AKT immunohistochemistry in pre- and post-treatment tumor biopsies; type: in vivo, human; conditions: 50 mg BD
Method in brief: (§1)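 Paired tumor biopsies taken before treatment and on days 8-15 of continuous oral twice-daily dosing, in a subset of expansion-cohort patients with advanced solid tumors. Patients fasted (water allowed) 2 h before and 1 h after each dose. Markers were scored by immunohistochemistry on post-treatment versus pre-treatment samples.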

[3] = clinical plasma pharmacokinetics; type: in vivo, human; conditions: for AUC / Cmax / half-life: human, plasma
[4] = tested on: p-4EBP1; experiment: p-4EBP1 immunohistochemistry in pre- and post-treatment tumor biopsies; type: in vivo, human; conditions: 50 mg BD, post-treatment vs pre-treatment, mean H score
Method in brief: as §1

[5] = [14C]-AZD2014 metabolism and excretion after a single dose in rats; type: in vivo
[6] = tested on: CYP isozymes; experiment: metabolism in human hepatocytes and heterologously expressed CYP isozymes; type: in vitro ADME
[7] = tested on: p-S6; experiment: p-S6 immunohistochemistry in pre- and post-treatment tumor biopsies; type: in vivo, human; conditions: 50 mg BD, post-treatment vs pre-treatment, mean H score
Method in brief: as §1

[8] = tested on: p-4EBP1 in PBMNCs; experiment: p-4EBP1 in peripheral blood mononuclear cells by flow cytometry; type: in vivo, human
[9] = tested on: MCF7 xenograft models; experiment: MCF7 xenograft growth inhibition; type: in vivo
[10] = tested on: SUVmax of tumors; experiment: FDG PET scans at baseline and day 8; type: in vivo, human; conditions: Part B, 50 mg BD, paired FDG PET scans
[11] = tested on: advanced solid tumors; experiment: disease response by RECIST 1.1; type: in vivo, human; conditions: one each with ovarian and endometrial cancer
[12] = 50 mg, 24 hours (12 hours after the 2nd BD dose)

## CNC(=O)c1cccc(-c2ccc3c(N4CCOC[C@@H]4C)nc(N4CCOC[C@@H]4C)nc3n2)c1 [AZD2014]
[1]; [12]
  mean % change from baseline in p-AKT: −2%
[1]; single 50 mg dose, 6-8 hours
  mean % change from baseline in p-AKT: −37%
[1]; single 50 mg dose, 2 hours
  mean % change from baseline in p-AKT: −62%
[2]
  induction of phosphorylation of AKT in post-treatment biopsies: no instances of induction of phosphorylation of AKT were seen
[2]; post-treatment vs pre-treatment, mean H score
  paired biopsy samples with a reduction of p-AKT levels: 3/4
[3]; 50mg BD solution, converted from total exposure with MW and 5.47% free
  free weekly AUC, average: 11.05 µM·h
[3]; 50 mg BD, n=27
  Cmin SS, Gmean: 169.5 ng/mL
  Cmin SS, range: 0 to 2120 ng/mL
[3]; 25 to 100 mg
  dose proportionality of Geomean exposure (AUC and Cmax): increased greater than proportionally with increasing dose
[3]; oral, 25 mg, AUC, Gmean, Single dose, N=6
  AUC: 1640 ng·h/mL
[3]; oral, 25 mg, AUC, Range, Single dose, N=6
  AUC: 883 to 2730 ng·h/mL
[3]; oral, 25 mg, AUCss, Gmean, Steady state, 25 mg BD, N=6
  AUC: 2980 ng·h/mL
[3]; oral, 25 mg, AUCss, Range, Steady state, 25 mg BD, N=6
  AUC: 1000 to 6560 ng·h/mL
[3]; oral, 25 mg, Cmax ss, Gmean, Steady state, 25 mg BD, N=6
  Cmax: 747 ng/mL
[3]; oral, 25 mg, Cmax ss, Range, Steady state, 25 mg BD, N=6
  Cmax: 227 to 1450 ng/mL
[3]; oral, 25 mg, Cmax, Gmean, Single dose, N=6
  Cmax: 435 ng/mL
[3]; oral, 25 mg, Cmax, Range, Single dose, N=6
  Cmax: 221 to 681 ng/mL
[3]; oral, 25 mg, t½, Mean, Single dose, N=6
  half-life: 2.96 h
[3]; oral, 25 mg, t½, Range, Single dose, N=6
  half-life: 0.88 to 6.71 h
[3]; oral, 25 mg, t½, ss, Mean, Steady state, 25 mg BD, N=6
  half-life: 2.89 h
[3]; oral, 25 mg, t½, ss, Range, Steady state, 25 mg BD, N=6
  half-life: 1.34 to 4.06 h
[3]; oral, 50 mg, AUC, Gmean, Single dose, N=27
  AUC: 4020 ng·h/mL
[3]; oral, 50 mg, AUC, Range, Single dose, N=27
  AUC: 453 to 12600 ng·h/mL
[3]; oral, 50 mg, AUCss, Gmean, Steady state, 50 mg BD, N=37
  AUC: 6690 ng·h/mL
[3]; oral, 50 mg, AUCss, Range, Steady state, 50 mg BD, N=37
  AUC: 1280 to 47800 ng·h/mL
[3]; oral, 50 mg, Cmax ss, Gmean, Steady state, 50 mg BD, N=37
  Cmax: 1660 ng/mL
[3]; oral, 50 mg, Cmax ss, Range, Steady state, 50 mg BD, N=37
  Cmax: 657 to 6410 ng/mL
[3]; oral, 50 mg, Cmax, Gmean, Single dose, N=27
  Cmax: 1150 ng/mL
[3]; oral, 50 mg, Cmax, Range, Single dose, N=27
  Cmax: 234 to 2840 ng/mL
[3]; oral, 50 mg, t½, Mean, Single dose, N=27
  half-life: 2.48 h
[3]; oral, 50 mg, t½, Range, Single dose, N=27
  half-life: 0.9 to 8.04 h
[3]; oral, 50 mg, t½, ss, Mean, Steady state, 50 mg BD, N=37
  half-life: 3.01 h
[3]; oral, 50 mg, t½, ss, Range, Steady state, 50 mg BD, N=37
  half-life: 1.18 to 4.8 h
[3]; oral, 70 mg, AUC, Gmean, Single dose, N=5
  AUC: 8970 ng·h/mL
[3]; oral, 70 mg, AUC, Range, Single dose, N=5
  AUC: 6010 to 14200 ng·h/mL
[3]; oral, 70 mg, AUCss, Range, Steady state, 70 mg BD, N=2
  AUC: 7500 to 22500 ng·h/mL
[3]; oral, 70 mg, Cmax ss, Range, Steady state, 70 mg BD, N=2
  Cmax: 1500 to 3870 ng/mL
[3]; oral, 70 mg, Cmax, Gmean, Single dose, N=5
  Cmax: 2380 ng/mL
[3]; oral, 70 mg, Cmax, Range, Single dose, N=5
  Cmax: 1440 to 3690 ng/mL
[3]; oral, 70 mg, t½, Mean, Single dose, N=5
  half-life: 3.11 h
[3]; oral, 70 mg, t½, Range, Single dose, N=5
  half-life: 1.35 to 5.98 h
[3]; oral, 70 mg, t½, ss, Range, Steady state, 70 mg BD, N=2
  half-life: 3.63 to 4.23 h
[3]; oral, 100 mg, AUC, Gmean, Single dose, N=4
  AUC: 9670 ng·h/mL
[3]; oral, 100 mg, AUC, Range, Single dose, N=4
  AUC: 4770 to 16100 ng·h/mL
[3]; oral, 100 mg, Cmax, Gmean, Single dose, N=4
  Cmax: 2790 ng/mL
[3]; oral, 100 mg, Cmax, Range, Single dose, N=4
  Cmax: 1410 to 5050 ng/mL
[3]; oral, 100 mg, t½, Mean, Single dose, N=4
  half-life: 3.23 h
[3]; oral, 100 mg, t½, Range, Single dose, N=4
  half-life: 0.82 to 6.49 h
[3]; po, terminal elimination half-life, patients
  half-life: ~3 h
[4]
  paired biopsy samples with a reduction of p-4EBP1 levels: 3/7
[5]
  faecal excretion, % of dosed radioactivity: ~85%
  urinary excretion, % of dosed radioactivity: approximately 2%
[6]
  metabolising CYP isozymes: primarily metabolised by CYP 3A5 and 2C8 with some contribution from 3A4
[7]
  evaluable paired biopsy samples with a reduction of p-S6 levels: 8/8
[8]; [12]
  mean % change from baseline in p-4EBP1: −21%
[8]; single 50 mg dose, 6-8 hours
  mean % change from baseline in p-4EBP1: ~−41%
[9]; 4500 nM.h free weekly AUC
  total growth inhibition (TGI): > 70%
[9]; 17000 nM.h free weekly AUC
  total growth inhibition (TGI): ≥ 100%
[10]
  patients attaining a partial response (30% reduction in SUVmax): 3/11
  patients with a reduction of SUVmax: 8/11
[11]
  patients with prolonged stable disease on treatment for more than one year: two patients
